PostGolgi ctrl – growth of the yeast control strain, post-Golgi counter-screen; efflux-deficient yeast background strain, growth absorbance A615, 16 h; inhibition, % at 10 µM; actives 5% (n = 98,000); AID 738
Ecoli WT expand – blocks growth of wild type E. coli BW25113; actives 0.15% (n = 98,000); OD600 absorbance; growth inhibition, % at 100 µM; AID 710;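 active = growth inhibition above about 50% at one test dose, limit read from the data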;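 also: growth measured after 20 h incubation at 37 °C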
PostGolgi yeast – growth inhibition of a yeast mutant, post-Golgi transport screen; post-Golgi transport phenotypic cell assay; inhibition, % at 10 µM; actives 0.9% (n = 98,000);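 also: yeast cells grown in 1536-well plates; yeast grown about 18 h at 30C before absorbance read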
HePTP inh – inhibitors of human HePTP phosphatase; P35236; recombinant HePTP phosphatase activity, OD absorbance; inhibition, % at 20 µM; actives 0.64% (n = 110,000); in the data active = inhibition above about 50%;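 also: plate controls were vehicle for no effect and reference inhibitor for full effect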
Target sequence (P35236 whole entry, looked up): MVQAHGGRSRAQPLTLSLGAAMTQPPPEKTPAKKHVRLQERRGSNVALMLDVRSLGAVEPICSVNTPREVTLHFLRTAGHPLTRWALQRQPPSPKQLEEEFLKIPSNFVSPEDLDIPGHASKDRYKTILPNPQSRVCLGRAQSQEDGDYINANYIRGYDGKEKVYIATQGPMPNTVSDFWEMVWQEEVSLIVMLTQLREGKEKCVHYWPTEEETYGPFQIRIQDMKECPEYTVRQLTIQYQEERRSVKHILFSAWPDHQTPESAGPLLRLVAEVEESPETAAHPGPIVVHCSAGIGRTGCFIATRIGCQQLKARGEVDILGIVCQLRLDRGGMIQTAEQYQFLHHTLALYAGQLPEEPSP
PLAP activator – activators of human placental alkaline phosphatase; P05187; purified PLAP enzyme, luminescent substrate read-out; stronger effect = higher value; activation fold at 20 µM; actives 1.2% (n = 96,000); in the data active = activation fold above about 2
Ecoli tolC – growth inhibitors of E. coli BW25113 tolC mutant; OD615; growth inhibition, % at 10 µM (by protocol); actives 2.2% (n = 65,000);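 active = growth inhibition at or above a cutoff equal to the mean over every tested compound plus 3 SD, cut at about 60% in these data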;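 also: growth measured after 20 h incubation at 37 °C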
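Test system: tolC-deleted E. coli BW25113; medium: LB with kanamycin 50 µg/mL; compound: single-point testing at 10 µM; incubation: 20 h compound exposure of bacteria at 37 °C; signal: OD at 615 nm; evaluation: growth inhibition in percent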
Starred values were filed as active, the others as inactive; · = no result shown. A selection: hits, their analogues and other compounds. The true share with any hit is near 5.4%. Rule as the data show it, unless noted: active = inhibition above about 30%; inactive = the rest.

SMILES | PostGolgi ctrl | Ecoli WT expand | PostGolgi yeast | HePTP inh | PLAP activator | Ecoli tolC
Cc1csc(NC(=O)C2CCCN(S(=O)(=O)c3ccc(Br)s3)C2)n1 (stereo not given) | 20 | -3 | -2 | 10 | 1.5 | 71*
O=C(Nc1nnc(-c2ccc(Cl)cc2)o1)c1nc2ccccc2s1 | -3 | 3 | 2 | · | 1.7 | ·
Cc1nnc(SCC(=O)N2CCC(c3noc4ccc(F)cc34)CC2)s1 | 12 | -5 | -3 | 8 | 1.1 | 23
O=C1c2ccccc2C(=O)N1CCCCCc1nc(-c2ccccc2)no1 | 49* | -8 | 8 | -13 | 0.8 | 55
CS(=O)(=O)N(CC(=O)N1CCN(Cc2ccc3c(c2)OCO3)CC1)Cc1ccc(Cl)cc1 | 4 | -5 | -1 | · | 1.6 | ·
O=c1nc(-c2ccccc2)c2cc(SC(F)(F)F)ccc2[nH]1 | · | · | · | 6 | · | ·
CCn1cc(C(=O)NCc2ccc3c(c2)OCO3)c(=O)c2cc(F)c(N3CCN(C(=O)c4ccco4)CC3)cc21 | 0 | 73* | -7 | · | 1.7 | ·
O=C(CSc1nc(O)c(C2CCCCC2)c(=O)[nH]1)Nc1ccc(Cl)cc1 | 7 | 1 | 0 | 6 | 1.1 | 62*
CCN(CC)S(=O)(=O)c1ccc(N2CCOCC2)c(NC(=O)C(=O)c2c(-c3ccccc3)cc3ccccn23)c1 | 98* | -14 | 72* | · | 1.4 | ·
COc1cc(Cc2nc3ccc(S(=O)(=O)N4CCOCC4)cc3[nH]2)cc(OC)c1OC | -2 | 0 | 8 | · | 1.6 | ·
Cc1cc(N2CCN(C(=O)c3ccco3)CC2)n2ncnc2n1 | · | · | · | · | · | -27
Nc1c2c(nc3ccn(-c4ccccc4)c(=O)c13)CCCCC2 | 4 | 1 | 6 | 0 | 1.1 | 10
Cc1nn(Cc2ccc(Cl)cc2)c(C)c1NC(=O)c1noc2c1CCc1ccccc1-2 | 42* | -8 | -1 | · | 1 | ·
CCOc1ccc(NC(=O)N(CCC(C)C)C2CCN(C(C)=O)CC2)cc1 | -4 | 0 | 15 | · | 2* | ·
Cc1ccc(C(=O)Nc2nc(COc3ccccc3)cs2)s1 | 2 | -9 | -1 | -6 | 1.1 | 79*
Cc1[nH]n(-c2ccccc2)c(=O)c1C=Nc1cccc(Cl)c1 | · | · | · | -6 | · | ·
CCN(CC)CCCNc1nc2cc(OC)c(OC)cc2c2nc(-c3cccnc3)nn12 | 1 | 2 | -7 | · | 1.5 | ·
COc1cccc(C(=O)Nc2nc3ccc(C)cc3s2)c1 | · | · | · | 4 | · | ·
O=C1c2[nH]nc(-c3ccccc3O)c2C(c2ccc(F)cc2)N1Cc1ccco1 (stereo not given) | 15 | 0 | -3 | -5 | 2.4* | 100*
CN(C)c1nccc(N(Cc2ccccc2)Cc2ccccc2)c1C#N | 30* | -4 | 0 | 10 | 1.2 | ·
COc1ccc(O)c(C(=O)CC(=O)c2ccccc2)c1 | 33* | 33 | 12 | -1 | 1 | 29
COc1ccccc1NC(=O)c1c(NC(=O)c2ccc([N+](=O)[O-])cc2)sc2c1CCCCC2 | · | · | · | 3 | · | ·
COc1c(Br)cc(Cl)cc1/C=C1\C(=O)NC(=S)N(c2ccc(C)cc2)C1=O | · | · | · | 103* | · | ·
O=[N+]([O-])c1ccc2c(c1)C1C=CCC1C(c1ccc(Cl)cc1)N2 (stereo not given) | · | · | · | -4 | · | ·
Cc1ccc(OCC(=O)NNC(=O)C2CCN(c3nccc(C)n3)CC2)cc1 | 2 | 0 | 0 | · | 2.5* | ·
SMILES | PostGolgi ctrl | Ecoli WT expand | PostGolgi yeast | HePTP inh | PLAP activator | Ecoli tolC
CCOC(=O)c1c(NC(=O)C2CCCCC2)sc(C)c1C | · | · | · | -5 | · | ·
COc1c(C)cc(Br)cc1C(=O)Nc1cccc(NC(=O)c2ccco2)c1 | 56* | -19 | 31* | 9 | 0.9 | 74*
COc1cc2c(cc1NC(=O)CSc1nnc(Cc3cccs3)n1Cc1ccco1)oc1ccccc12 | 33* | -4 | 1 | · | 1.6 | ·
CCCCS(=O)(=O)/C=C\C=C/S(=O)(=O)CCCC | 27 | 31 | 94* | 0 | 0.9 | 11
O=C(N/N=C/c1cc(Cl)cc([N+](=O)[O-])c1O)c1ccc2c(c1)OCO2 | · | · | · | 103* | · | ·
COc1cccc(NC2c3ccccc3C(=O)N2Cc2ccco2)c1 (stereo not given) | 9 | 1 | -4 | 7 | 1 | 4
Cn1cc(/C=C(/C#N)C(=O)Nc2cccc(Br)c2)c2ccccc21 | · | · | · | -5 | · | ·
CCOC(=O)c1c(N)sc(C)c1-c1ccc(C(C)(C)C)cc1 | · | · | · | -7 | · | ·
COc1ccc(C)cc1NC(=O)CN1CCN(C/C=C/c2ccccc2)CC1 | 14 | 6 | 27 | · | 2.3* | ·
O=C(CSc1nc(Cc2ccccc2)nc2ccccc12)Nc1nc2c(s1)CCCC2 | 40* | -20 | 13 | · | 1.5 | ·

Screening results: PubChem, several laboratories
